Test results published in ChEMBL document CHEMBL5046312, “Rational Design of an Orally Active Anticancer Fluoropyrimidine, Pencitabine, a Hybrid of Capecitabine and Gemcitabine” (ACS Med Chem Lett, 2022).
pIC50: −log10 of the molar value.

Columns and labels:
SK-BR-3 [1] = test: Induction of DNA damage in human SK-BR-3 cells assessed as increase in tail DNA measured at 10 uM after 72 hrs by neutral comet assay relative to control; type: functional; details: in the assay text read “alkaline comet assay” for “neutral comet assay”
In short: (§1)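 Comet assay scoring DNA damage as % DNA in tail; cells exposed to 0.5, 1.0 or 2.0 μM etoposide or 1.0, 3.0 or 10 μM test nucleoside; mean of scored comets per sample with SE and 80% confidence interval.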

SK-BR-3 [2] = test: Induction of DNA damage in human SK-BR-3 cells assessed as increase in tail DNA measured at 1 uM after 72 hrs by neutral comet assay relative to control; type: functional; details: in the assay text read “alkaline comet assay” for “neutral comet assay”; in short: as §1
SK-BR-3 [3] = test: Induction of DNA damage in human SK-BR-3 cells assessed as increase in tail DNA measured at 3 uM after 72 hrs by neutral comet assay relative to control; type: functional; details: in the assay text read “alkaline comet assay” for “neutral comet assay”; in short: as §1
HCT-116 [4] = test: Antitumor activity against human HCT-116 cells xenografted in athymic nude mouse assessed as tumor growth inhibition at 25 mg/kg, po administered for 26 days relative to control; type: functional; details: HCT-116, po, 624 h, time 26 day
In short: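 Subcutaneous HCT-116 human colorectal carcinoma xenografts in athymic female nude mice; oral dosing at 25 mg/kg over a 26-day period, with capecitabine given as positive control; tumor growth followed, N = 3, SD shown.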

HCT-116 [5] = test: Antiproliferative activity against human HCT-116 cells assessed as reduction in cell viability incubated for 72 hrs by MTT assay; type: functional, cell-based; details: HCT-116, 72 h
In short: (§2)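 Growth inhibition after 72 h continuous exposure of HCT-116 colorectal carcinoma or KG-1 acute myelogenous leukemia cells; concentration giving 50% inhibition taken from dose–response curves.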

KG-1 = test: Antiproliferative activity against human KG-1 cells assessed as reduction in cell viability incubated for 72 hrs by MTT assay; type: functional, cell-based; details: KG-1, 72 h; in short: as §2
SK-BR-3 [6] = test: Induction of DNA damage in human SK-BR-3 cells assessed as increase in tail DNA measured at 2 uM after 72 hrs by neutral comet assay relative to control; type: functional; details: in the assay text read “alkaline comet assay” for “neutral comet assay”; in short: as §1
SK-BR-3 [7] = test: Induction of DNA damage in human SK-BR-3 cells assessed as increase in tail DNA measured at 0.5 uM after 72 hrs by neutral comet assay relative to control; type: functional; details: in the assay text read “alkaline comet assay” for “neutral comet assay”; in short: as §1

Row | SMILES | pIC50 (HCT-116 [5]) | Activity (SK-BR-3 [2]) | pIC50 (KG-1) | also measured
1 | Nc1nc(=O)n([C@@H]2O[C@H](CO)[C@@H](O)C2(F)F)cc1F | – | 20.7% | – | Activity (SK-BR-3 [1]): 26.73%; Activity (SK-BR-3 [3]): 24.28%
2 | COc1cc([C@@H]2c3cc4c(cc3[C@@H](O[C@@H]3O[C@@H]5CO[C@@H](C)O[C@H]5[C@H](O)[C@H]3O)[C@H]3COC(=O)[C@H]23)OCO4)cc(OC)c1O [ETOPOSIDE] | – | 24.98% | – | Activity (SK-BR-3 [6]): 35.17%; Activity (SK-BR-3 [7]): 15.87%

Second part, led by results:

Row | pIC50 (HCT-116 [5]) | SMILES | Activity (SK-BR-3 [2]) | pIC50 (KG-1) | also measured
3 | 6.43 | CCCCCOC(=O)Nc1nc(=O)n([C@@H]2O[C@H](CO)[C@@H](O)C2(F)F)cc1F | – | 6.89 | inhibition in vivo at 25 mg/kg (HCT-116 [4]): 40%
4 | 4.47 | CCCCCOC(=O)Nc1nc(=O)n([C@@H]2O[C@H](C)[C@@H](O)[C@H]2O)cc1F [CAPECITABINE] | – | 5.05 | –
5 | 7.30 | Nc1ccn([C@@H]2O[C@H](CO)[C@@H](O)C2(F)F)c(=O)n1 [GEMCITABINE] | – | 7.74 | –
